The test system of one test is HL-60. The experiment in a line: Antiproliferative activity against human HL60 cells after 84 hrs by CCK8 assay. The class given is functional, cell-based. In short, it runs like this:
(§1)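 Suspension haematopoietic lines seeded in triplicate in 96-well plates; drug stock added immediately to the final concentrations. After 84 h culture, CCK-8 reagent added and absorbance at OD450 nm read after 2 h incubation.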
Background: Tetrazolium assays rely on reduction of a dye to a coloured formazan, in cell work by metabolically active cells.

For a further test, the system named is THP-1. The experiment in a line: Antiproliferative activity against human THP1 cells after 84 hrs by CCK8 assay. It is filed as functional, cell-based. The method in brief:
as §1

A further test relates to JeKo-1. The test can be described thus: Antiproliferative activity against human JeKo1 cells after 84 hrs by CCK8 assay. The class given is functional, cell-based. The method in brief: as §1
Another test deals with MM1.S. The experiment in a line: Antiproliferative activity against human MM1S cells after 84 hrs by CCK8 assay. The class given is functional, cell-based. The method in brief:
as §1

The species entered for test [1] is Homo sapiens. The test can be described thus: (§2) Antiproliferative activity against human Mino cells after 84 hrs by CCK8 assay. It is filed as functional, cell-based. The method in brief:
as §1

The subject of another test is RPMI-8226. The test can be described thus: Antiproliferative activity against human RPMI8226 cells after 84 hrs by CCK8 assay. It is filed as functional, cell-based. In short, it runs like this: as §1
The subject of another test is Daoy. The experiment in a line: Induction of cIAP-mediated CDK6 degradation in human DAOY cells at 1 uM after 24 hrs by immunoblot analysis. It is filed as cell-based. In short, it runs like this:
(§3)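 Medulloblastoma DAOY cells treated 24 h with PROTACs at 1 μM; CDK6 levels then assessed by immunoblot. Palbociclib at 500 nM and 1 μM as positive control.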
For orientation: Immunoblotting shows a protein as a band on a membrane.

The species named for test [2] is Homo sapiens. The test can be described thus: Induction of cIAP-mediated CDK4 degradation in human U251 cells at 1 uM after 24 hrs by immunoblot analysis. The class given is cell-based.
For test [3], the species on record is Homo sapiens. The test can be described thus: Induction of cIAP-mediated CDK6 degradation in human U251 cells at 1 uM after 24 hrs by immunoblot analysis. The class given is cell-based.
The target of test [4] is Protein cereblon/Cyclin-dependent kinase 6 (Homo sapiens, UniProt Q00534+Q96SW2). The test can be described thus: Induction of CRBN-mediated CDK6 degradation in human U251 cells after 24 hrs by immunoblot analysis. It is filed as cell-based.
For test [5], the target named is Protein cereblon/Cyclin-dependent kinase 4 (Homo sapiens, UniProt P11802+Q96SW2). The test can be described thus: Induction of CRBN-mediated CDK4 degradation in human U251 cells after 24 hrs by immunoblot analysis. The class given is cell-based.
For test [6], the target named is T1, von Hippel-Lindau disease tumor suppressor/Cyclin-dependent kinase 6 (Homo sapiens) (UniProt Q00534+P40337). The experiment in a line: Induction of VHL-mediated CDK6 degradation in human U251 cells at 1 uM after 24 hrs by immunoblot analysis. The class given is cell-based.
The target of test [7] is von Hippel-Lindau disease tumor suppressor/Cyclin-dependent kinase 4 (Homo sapiens) (UniProt P11802+P40337). The test can be described thus: Induction of VHL-mediated CDK4 degradation in human U251 cells at 1 uM after 24 hrs by immunoblot analysis. It is filed as cell-based.
Test [8] addresses T1, von Hippel-Lindau disease tumor suppressor/Cyclin-dependent kinase 6 (Homo sapiens). The experiment in a line: Induction of VHL-mediated CDK6 degradation in human DAOY cells at 1 uM after 24 hrs by immunoblot analysis. The class given is cell-based. The method in brief: as §3
Test [9] addresses T2, E3 ubiquitin-protein ligase Mdm2/CDK6 (Homo sapiens) (UniProt Q00987+Q00534). The experiment in a line: Induction of MDM2-mediated CDK6 degradation in human DAOY cells at 1 uM after 24 hrs by immunoblot analysis. The class given is cell-based. The method in brief:
as §3

Test [10] has as its system E3 ubiquitin-protein ligase Mdm2/Cyclin-dependent kinase 4 (Homo sapiens). The test can be described thus: Induction of MDM2-mediated CDK4 degradation in human U251 cells at 1 uM after 24 hrs by immunoblot analysis.
Test [11] has as its target T2, E3 ubiquitin-protein ligase Mdm2/CDK6 (Homo sapiens). The experiment in a line: Induction of MDM2-mediated CDK6 degradation in human U251 cells at 1 uM after 24 hrs by immunoblot analysis. The class given is cell-based.
The nature of test [12]: as §2. It is filed as functional, cell-based. In short, it runs like this: as §1

The text below walks through data of ChEMBL document CHEMBL4311951, “Potent and Preferential Degradation of CDK6 via Proteolysis Targeting Chimera Degraders” (J Med Chem, 2019).

Activity calls are given as the source filed them. The calls are words filed in the database; no cut-off is given here.

von Hippel-Lindau disease tumor suppressor/Cyclin-dependent kinase 4 (Homo sapiens), sequence (P11802 2-303 limits assumed): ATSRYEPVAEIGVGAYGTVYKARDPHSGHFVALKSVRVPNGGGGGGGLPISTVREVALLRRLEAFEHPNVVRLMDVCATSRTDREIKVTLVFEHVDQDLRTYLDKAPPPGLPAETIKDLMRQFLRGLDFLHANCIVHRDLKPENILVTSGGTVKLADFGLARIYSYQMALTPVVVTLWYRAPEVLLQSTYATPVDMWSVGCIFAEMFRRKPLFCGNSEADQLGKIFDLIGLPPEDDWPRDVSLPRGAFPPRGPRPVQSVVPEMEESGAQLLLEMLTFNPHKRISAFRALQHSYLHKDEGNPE
von Hippel-Lindau disease tumor suppressor/Cyclin-dependent kinase 4 (Homo sapiens), sequence (P40337 whole entry partner): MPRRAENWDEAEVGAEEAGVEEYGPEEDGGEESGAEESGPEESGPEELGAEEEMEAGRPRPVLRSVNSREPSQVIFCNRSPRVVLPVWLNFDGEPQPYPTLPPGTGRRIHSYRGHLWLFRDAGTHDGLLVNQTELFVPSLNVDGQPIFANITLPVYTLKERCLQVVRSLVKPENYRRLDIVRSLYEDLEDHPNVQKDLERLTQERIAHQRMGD
T2 sequence (Q00534 whole entry, looked up): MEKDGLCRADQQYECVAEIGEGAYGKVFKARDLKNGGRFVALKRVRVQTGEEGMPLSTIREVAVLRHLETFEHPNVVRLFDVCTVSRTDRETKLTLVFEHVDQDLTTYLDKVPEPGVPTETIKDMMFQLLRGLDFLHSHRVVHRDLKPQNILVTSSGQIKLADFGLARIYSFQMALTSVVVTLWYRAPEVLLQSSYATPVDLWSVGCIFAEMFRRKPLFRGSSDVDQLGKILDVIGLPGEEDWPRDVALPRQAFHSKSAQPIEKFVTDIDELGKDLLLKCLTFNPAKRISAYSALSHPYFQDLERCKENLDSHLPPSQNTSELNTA
T2 sequence (Q00987 whole entry, looked up): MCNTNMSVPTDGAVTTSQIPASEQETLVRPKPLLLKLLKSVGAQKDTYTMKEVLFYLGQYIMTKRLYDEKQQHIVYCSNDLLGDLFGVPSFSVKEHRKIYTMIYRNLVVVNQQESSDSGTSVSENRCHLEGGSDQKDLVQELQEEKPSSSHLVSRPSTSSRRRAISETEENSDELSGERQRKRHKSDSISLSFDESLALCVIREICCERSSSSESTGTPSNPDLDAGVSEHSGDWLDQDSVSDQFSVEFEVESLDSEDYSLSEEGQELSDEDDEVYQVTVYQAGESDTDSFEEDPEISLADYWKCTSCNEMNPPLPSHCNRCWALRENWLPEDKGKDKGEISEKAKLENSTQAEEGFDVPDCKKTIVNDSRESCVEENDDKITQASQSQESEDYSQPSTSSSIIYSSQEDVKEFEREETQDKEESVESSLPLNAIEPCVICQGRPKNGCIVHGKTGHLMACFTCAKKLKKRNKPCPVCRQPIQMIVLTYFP
Protein cereblon/Cyclin-dependent kinase 4, sequence (P11802 whole entry): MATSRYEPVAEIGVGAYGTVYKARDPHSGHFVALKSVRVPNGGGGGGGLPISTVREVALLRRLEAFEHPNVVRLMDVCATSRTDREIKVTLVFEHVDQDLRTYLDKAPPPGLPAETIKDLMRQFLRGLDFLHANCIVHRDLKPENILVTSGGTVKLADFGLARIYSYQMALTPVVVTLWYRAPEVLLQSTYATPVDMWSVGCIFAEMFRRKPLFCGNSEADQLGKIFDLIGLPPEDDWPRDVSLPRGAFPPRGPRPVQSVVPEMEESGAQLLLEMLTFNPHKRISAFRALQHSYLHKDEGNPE
Protein cereblon/Cyclin-dependent kinase 4, sequence (Q96SW2 whole entry): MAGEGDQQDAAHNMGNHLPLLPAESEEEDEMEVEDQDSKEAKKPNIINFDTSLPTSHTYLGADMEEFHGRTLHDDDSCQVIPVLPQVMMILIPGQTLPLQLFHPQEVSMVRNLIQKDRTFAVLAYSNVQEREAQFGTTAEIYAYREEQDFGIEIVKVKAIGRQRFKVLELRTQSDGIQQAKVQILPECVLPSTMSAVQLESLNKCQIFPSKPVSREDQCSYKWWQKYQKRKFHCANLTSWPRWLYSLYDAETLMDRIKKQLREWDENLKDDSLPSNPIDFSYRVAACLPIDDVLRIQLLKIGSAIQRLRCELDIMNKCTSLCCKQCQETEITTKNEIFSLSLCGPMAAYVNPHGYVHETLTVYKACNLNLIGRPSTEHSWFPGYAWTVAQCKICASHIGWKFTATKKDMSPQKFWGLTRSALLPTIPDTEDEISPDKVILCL
T1 sequence (P40337 whole entry, looked up): as the sequence (P40337 whole entry partner) above
T1 sequence (Q00534 whole entry, looked up): as the sequence (Q00534 whole entry, looked up) above

Regarding `CCN1C(=O)CCC(N2C(=O)c3cccc(NCCOCCn4cc(CN5CCN(c6ccc(Nc7ncc8c(C)c(C(C)=O)c(=O)n(C9CCCC9)c8n7)nc6)CC5)nn4)c3C2=O)C1=O` (configuration not stated), the result with HL-60, in the test on THP-1, with JeKo-1, in the test with MM1.S, in the test listed under Homo sapiens [1] and with RPMI-8226 was inactive.

On to `CC(=O)c1c(C)c2cnc(Nc3ccc(N4CCN(Cc5cn(CCOCCOCCNC(=O)[C@H](CC(C)C)NC(=O)[C@@H](O)[C@H](N)Cc6ccccc6)nn5)CC4)cn3)nc2n(C2CCCC2)c1=O`, for which the result in the test with Daoy, in the test listed under Homo sapiens [2] and in the test filed under Homo sapiens [3] was inactive.

By DC50 is commonly meant the concentration at which degradation of the target reaches its halfway point. Low values mean degradation at low concentration, high ones degradation only at high concentration. Take `Cc1nc2c(F)cc(-c3nc(Nc4ccc(CN5CCN(Cc6cn(CCOCCOCCOCCOCCNc7cccc8c7C(=O)N(C7CCC(=O)NC7=O)C8=O)nn6)CC5)cn4)ncc3F)cc2n1C(C)C` (configuration not stated): the DC50 in test [4] is 146 nM; in test [5] it was above 500 nM.

Take `CN(C)C(=O)c1cc2cnc(Nc3ccc(N4CCN(Cc5cn(CCOCCOCCNc6cccc7c6C(=O)N(C6CCC(=O)NC6=O)C7=O)nn5)CC4)cn3)nc2n1C1CCCC1` (configuration not stated): in test [4], the outcome was inactive.

Regarding `CC(=O)c1c(C)c2cnc(Nc3ccc(N4CCN(Cc5cn(CCOCCOCCNC(=O)CCC(=O)N[C@H](C(=O)N6C[C@H](O)C[C@H]6C(=O)NCc6ccc(-c7scnc7C)cc6)C(C)(C)C)nn5)CC4)cn3)nc2n(C2CCCC2)c1=O`, the result in [6], in test [7] and in [8] was inactive.

`Cc1nc2c(F)cc(-c3nc(Nc4ccc(CN5CCN(Cc6cn(CCOCCOCCNc7cccc8c7C(=O)N(C7CCC(=O)NC7=O)C8=O)nn6)CC5)cn4)ncc3F)cc2n1C(C)C` (configuration not stated): the values for the DC50 in [4] and in test [5] were 130 nM and above 500 nM, respectively.

As for `CC(=O)c1c(C)c2cnc(Nc3ccc(N4CCN(Cc5cn(CCOCCOCCOCCOCCNC(=O)CCC(=O)N[C@H](C(=O)N6C[C@H](O)C[C@H]6C(=O)NCc6ccc(-c7scnc7C)cc6)C(C)(C)C)nn5)CC4)cn3)nc2n(C2CCCC2)c1=O`, the outcome in test [6], in test [7] and in test [8] was inactive.

As to `CN(C)C(=O)c1cc2cnc(Nc3ccc(N4CCN(Cc5cn(CCOCCOCCOCCNc6cccc7c6C(=O)N(C6CCC(=O)NC6=O)C7=O)nn5)CC4)cn3)nc2n1C1CCCC1` (configuration not stated), in test [4], the result was inactive.

For `CC(=O)c1c(C)c2cnc(Nc3ccc(N4CCN(Cc5cn(CCCCC#Cc6cccc7c6C(=O)N(C6CCC(=O)NC6=O)C7=O)nn5)CC4)cn3)nc2n(C2CCCC2)c1=O` (configuration not stated), the DC50 in test [4] is 81.6 nM; in test [5], above 100 nM.

Consider `CC(=O)c1c(C)c2cnc(Nc3ccc(N4CCN(Cc5cn(CCCCCCc6cccc7c6C(=O)N(C6CCC(=O)NC6=O)C7=O)nn5)CC4)cn3)nc2n(C2CCCC2)c1=O` (configuration not stated), for which the DC50 was 1.7 nM in test [4] and above 50 nM in test [5].

Take `COc1ccc(C2=N[C@H](c3ccc(Cl)cc3)[C@H](c3ccc(Cl)cc3)N2C(=O)N2CCN(CC(=O)NCCOCCOCCn3cc(CN4CCN(c5ccc(Nc6ncc7c(C)c(C(C)=O)c(=O)n(C8CCCC8)c7n6)nc5)CC4)nn3)CC2)c(OC(C)C)c1`: the outcome in [9], in test [10] and in [11] was inactive.

With `CN(C)C(=O)c1cc2cnc(Nc3ccc(N4CCN(Cc5cn(CCOCCNc6cccc7c6C(=O)N(C6CCC(=O)NC6=O)C7=O)nn5)CC4)cn3)nc2n1C1CCCC1` (configuration not stated), the result in test [4] was inactive.

Regarding `CC(=O)c1c(C)c2cnc(Nc3ccc(N4CCN(CC(=O)NCCOCCOCCNc5cccc6c5C(=O)N(C5CCC(=O)NC5=O)C6=O)CC4)cn3)nc2n(C2CCCC2)c1=O` (configuration not stated), the 50% degradation concentration (DC50) is 24.2 nM in [4] and above 100 nM in test [5].

Consider `CC(=O)c1c(C)c2cnc(Nc3ccc(N4CCN(Cc5cn(CCOCCOCCOCCNC(=O)[C@H](CC(C)C)NC(=O)[C@@H](O)[C@H](N)Cc6ccccc6)nn5)CC4)cn3)nc2n(C2CCCC2)c1=O`, for which the result in the test on Daoy, in the test listed under Homo sapiens [2] and in the test listed under Homo sapiens [3] was inactive.

Take `CC(=O)c1c(C)c2cnc(Nc3ccc(N4CCN(CCOCCOCCNc5cccc6c5C(=O)N(C5CCC(=O)NC5=O)C6=O)CC4)cn3)nc2n(C2CCCC2)c1=O` (configuration not stated): the DC50 is 1.6 nM in test [4] and above 50 nM in [5].

For the compound `COc1ccc(C2=N[C@H](c3ccc(Cl)cc3)[C@H](c3ccc(Cl)cc3)N2C(=O)N2CCN(CC(=O)NCCOCCOCCOCCn3cc(CN4CCN(c5ccc(Nc6ncc7c(C)c(C(C)=O)c(=O)n(C8CCCC8)c7n6)nc5)CC4)nn3)C(=O)C2)c(OC(C)C)c1`, the result in [9], in test [10] and in test [11] was inactive.

For `CC(=O)c1c(C)c2cnc(Nc3ccc(N4CCN(Cc5cn(CCOCCNC(=O)CCC(=O)N[C@H](C(=O)N6C[C@H](O)C[C@H]6C(=O)NCc6ccc(-c7scnc7C)cc6)C(C)(C)C)nn5)CC4)cn3)nc2n(C2CCCC2)c1=O`, the result in [6], in [7] and in [8] was inactive.

As to `CC(=O)c1c(C)c2cnc(Nc3ccc(N4CCN(Cc5cn(CCOCCOCCOCCOCCNC(=O)[C@H](CC(C)C)NC(=O)[C@@H](O)[C@H](N)Cc6ccccc6)nn5)CC4)cn3)nc2n(C2CCCC2)c1=O`, the outcome in the test on Daoy, in the test listed under Homo sapiens [2] and in the test filed under Homo sapiens [3] was inactive.

As usually defined, the IC50 is the concentration at which inhibition is half-maximal. A high value points to weaker potency in that assay. Regarding `CC(=O)c1c(C)c2cnc(Nc3ccc(N4CCNCC4)cn3)nc2n(C2CCCC2)c1=O` [PALBOCICLIB], the result with HL-60, in the test on THP-1, in the test on JeKo-1 and in the test with RPMI-8226 was Active. Also, the IC50 was 200 nM with MM1.S and 45 nM in [12].

Regarding `CC(=O)c1c(C)c2cnc(Nc3ccc(N4CCN(Cc5cn(CCOCCNC(=O)[C@H](CC(C)C)NC(=O)[C@@H](O)[C@H](N)Cc6ccccc6)nn5)CC4)cn3)nc2n(C2CCCC2)c1=O`, the result in the test with Daoy, in the test filed under Homo sapiens [2] and in the test listed under Homo sapiens [3] was inactive.

Regarding `CC(=O)c1c(C)c2cnc(Nc3ccc(N4CCN(Cc5cn(CCOCCOCCOCCNC(=O)CCC(=O)N[C@H](C(=O)N6C[C@H](O)C[C@H]6C(=O)NCc6ccc(-c7scnc7C)cc6)C(C)(C)C)nn5)CC4)cn3)nc2n(C2CCCC2)c1=O`, the outcome in test [6], in test [7] and in test [8] was inactive.

Turning to `CC(=O)c1c(C)c2cnc(Nc3ccc(N4CCN(CC(=O)NCCOCCNc5cccc6c5C(=O)N(C5CCC(=O)NC5=O)C6=O)CC4)cn3)nc2n(C2CCCC2)c1=O` (configuration not stated), the DC50 in test [4] was 1.1 nM; in test [5] it was above 100 nM.

On to `COc1ccc(C2=N[C@H](c3ccc(Cl)cc3)[C@H](c3ccc(Cl)cc3)N2C(=O)N2CCN(CC(=O)NCCOCCn3cc(CN4CCN(c5ccc(Nc6ncc7c(C)c(C(C)=O)c(=O)n(C8CCCC8)c7n6)nc5)CC4)nn3)C(=O)C2)c(OC(C)C)c1`, for which the result in test [9], in test [10] and in [11] was inactive.

With `CC(=O)c1c(C)c2cnc(Nc3ccc(N4CCN(Cc5cn(CCCCCCNc6cccc7c6C(=O)N(C6CCC(=O)NC6=O)C7=O)nn5)CC4)cn3)nc2n(C2CCCC2)c1=O` (configuration not stated), the 50% degradation concentration (DC50) in test [4] was 10.6 nM; in [5], above 100 nM.

Regarding `CCN1C(=O)CCC(N2C(=O)c3cccc(NCCOCCOCCn4cc(CN5CCN(c6ccc(Nc7ncc8c(C)c(C(C)=O)c(=O)n(C9CCCC9)c8n7)nc6)CC5)nn4)c3C2=O)C1=O` (configuration not stated), the outcome with HL-60, with THP-1, with JeKo-1, with MM1.S, in the test filed under Homo sapiens [1] and with RPMI-8226 was inactive.

For the compound `Cc1nc2c(F)cc(-c3nc(Nc4ccc(CN5CCN(Cc6cn(CCOCCNc7cccc8c7C(=O)N(C7CCC(=O)NC7=O)C8=O)nn6)CC5)cn4)ncc3F)cc2n1C(C)C` (configuration not stated), the values for the DC50 in test [4] and in test [5] were 8.6 nM and above 500 nM, respectively.
